The results in this text go back to ChEMBL document CHEMBL2169872, “(S)-N-(2,5-Dimethylphenyl)-1-(quinoline-8-ylsulfonyl)pyrrolidine-2-carboxamide as a small molecule inhibitor probe for the study of respiratory syncytial virus infection” (J Med Chem, 2012).

Data set [1] deals with HEp-2. In words: Cytotoxicity against human Hep2 cells by Cell Titer-Glo assay. It counts as cell-based. (In general: ATP-based viability assays read luminescence as a measure of living cells.)
Data set [2] concerns Respiratory syncytial virus. The data set is described as follows: Antiviral activity against Respiratory syncytial virus Long infected in human Hep2 cells assessed as reduction in virus-induced cytopathogenicity by Cell Titer-Glo assay. It counts as functional, organism-based. As to conditions: HEp-2. A general note: Protection from cytopathic effect is a common read-out in antiviral testing.

A short description of data set [3]: Selectivity index, ratio of CC50 for human Hep2 cells to EC50 for Respiratory syncytial virus Long infected in human Hep2 cells.
Data set [4] deals with Respiratory syncytial virus. The data set is described as follows: Antiviral activity against Respiratory syncytial virus Long infected in human Hep2 cells assessed as log reduction in virus titer at 25 uM by virus plaque reduction assay. It counts as functional, HEp-2.
Data set [5] has as its system Respiratory syncytial virus. The data set is described as follows: Antiviral activity against Respiratory syncytial virus Long infected in human Hep2 cells assessed as protection against virus-induced cytopathogenicity by measuring cell viability at 24 hrs post infection by Cell Titer-Glo assay. It is filed as functional, HEp-2. Summed up: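 HEp-2 cells seeded at 10 000/well and held 24 h at 37 °C, 5% CO₂, then infected at time 0 with hRSV Long at MOI 3.0. Compound added at 25 μM final, in triplicate, at −1 to 24 h post-infection. After 6 days at 37 °C, plates were brought to room temperature and Cell Titer-Glo luminescence read after 10 min. Cell-only and virus-only controls were included.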

Data set [6] deals with Respiratory syncytial virus. In words: Antiviral activity against Respiratory syncytial virus Long infected in human Hep2 cells assessed as post infection time duration of protection against virus-induced cytopathogenicity by Cell Titer-Glo assay. It is filed as functional, HEp-2. Summed up: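 HEp-2 cells seeded at 10 000 cells/well, held 24 h at 37 °C, 5% CO2, then infected with hRSV Long at MOI 3.0 at time 0. Compound added at 25 μM final, in triplicate, at −1, 0, 1, 2, 3, 5, 7, 21 or 24 h pi. Incubated 6 days at 37 °C, 5% CO2. Read by Cell Titer-Glo luminescence after 30 min room-temperature equilibration and 10 min reagent incubation. Uninfected and infected untreated wells served as controls.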

A short description of data set [7]: Chemical stability in 50% PBS/50% acetonitrile solution assessed as unchanged parent compound remaining after 48 hrs. It counts as physicochemical. Particulars: read-out: Stability.
Data set [8] can be described thus: Aqueous solubility in PBS buffer. It counts as physicochemical.
In data set [9] the test system is HEp-2. In words: Cytotoxicity against uninfected human Hep2 cells assessed as cell viability at 25 uM measured after 144 hrs by Cell Titer-Glo assay. It counts as cell-based. As to conditions: hep-2, 144 h. Summed up: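 Uninfected HEp-2 cells were given compound at 25 μM at time point 0. Viability was read by Cell Titer-Glo after 144 h.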

≈ marks a conversion by molar mass, not a printed value.

In general, CC50 refers to the concentration at which the toxic effect on the cells reaches its halfway point. A low value points to harm at low concentration. As usually defined, the EC50 is the concentration needed to bring the measured effect to its halfway point. As for `Cc1ccc(NC(=O)CN(C)S(=O)(=O)c2cccc3cccnc23)c(C)c1`, the CC50 in data set [1] was over 50 µM. Moreover, in data set [2], the EC50 is over 50 µM.

The molecule `Cc1ccc(NC(=O)[C@H]2CCCN2S(=O)(=O)c2cccc3cccnc23)c(C)c1` returned a CC50 in [1] of 38.1 µM. The EC50 in [2] is over 50 µM. In data set [3], the selectivity ratio turned out to be 0.8.

In data set [1], `Cc1ccc(NC(=O)[C@@H]2CCCN2S(=O)(=O)c2cccc3cccnc23)c(C)c1` gave a CC50 of 31.8 µM. The EC50 in [2] amounted to 2.7 µM. In data set [3], the selectivity ratio was determined as 11.8. In data set [4], the FC came out at 1.

In turn, `Cc1ccc(NC(=O)CNS(=O)(=O)c2cccc3cccnc23)c(C)c1` returned a CC50 in [1] of over 50 µM. For the same molecule, the EC50 in data set [2] is over 50 µM.

In the case of `Cc1ccc(NC(=O)C(C)NS(=O)(=O)c2cccc3cccnc23)c(C)c1` (configuration not stated), the CC50 in data set [1] is over 50 µM. Further, the concentration for a half-maximal effect (EC50) in [2] was over 50 µM.

`Cc1ccccc1NC(=O)[C@@H]1CCCN1S(=O)(=O)c1cccc2cccnc12` yielded a half-maximal cytotoxic concentration (CC50) in data set [1] of over 50 µM. Also, the EC50 in [2] came to 23.8 µM.

`Cc1cccc(NC(=O)[C@@H]2CCCN2S(=O)(=O)c2cccc3cccnc23)c1` gave a CC50 in data set [1] of 25.5 µM. Also, the EC50 in data set [2] is over 50 µM.

In turn, `Cc1ccc(NC(=O)[C@@H]2CCCN2S(=O)(=O)c2cccc3cccnc23)cc1` came in with a CC50 in data set [1] of 31.7 µM. In addition, the EC50 in data set [2] is over 50 µM.

`O=C(Nc1ccccc1)[C@@H]1CCCN1S(=O)(=O)c1cccc2cccnc12` yielded a CC50 in [1] of 35.6 µM. Besides, in data set [2], the EC50 was over 50 µM.

`CCc1ccccc1NC(=O)[C@@H]1CCCN1S(=O)(=O)c1cccc2cccnc12` showed a CC50 in data set [1] of over 50 µM. Moreover, in [2], the EC50 came out at 21.2 µM.

As to `CC(C)c1ccccc1NC(=O)[C@@H]1CCCN1S(=O)(=O)c1cccc2cccnc12`, the CC50 in data set [1] worked out at 29.9 µM. Moreover, the EC50 in data set [2] turned out to be 17.6 µM.

Consider `Cc1ccnc(C)c1NC(=O)[C@@H]1CCCN1S(=O)(=O)c1cccc2cccnc12`, for which, in data set [1], the CC50 is over 50 µM. For the same molecule, the EC50 in data set [2] was over 50 µM.

With `Cc1cc(C)cc(NC(=O)[C@@H]2CCCN2S(=O)(=O)c2cccc3cccnc23)c1`, it took 31.3 µM to reach half-maximal cytotoxicity in data set [1] (CC50). Moreover, the EC50 in data set [2] was over 50 µM.

`O=C(Nc1ccc(Cl)cc1Cl)[C@@H]1CCCN1S(=O)(=O)c1cccc2cccnc12` registered a CC50 in data set [1] of over 50 µM. In addition, in [2], the EC50 is over 50 µM.

As a reminder, the solubility is the dissolved amount per volume that the medium holds. Low readings indicate a poorly soluble substance, high ones a readily soluble substance. For the molecule `Cc1ccc(C)c(NC(=O)[C@@H]2CCCN2S(=O)(=O)c2cccc3cccnc23)c1`, the Activity in data set [5] came to 26%. The midpoint of cytotoxicity in data set [1], the CC50, lay at 30.9 µM. For the same molecule, the EC50 in [2] came to 2.3 µM. For the same molecule, the Time in data set [6] was determined as 1 h. The FC in data set [4] is given as 2. In addition, the remaining at 48 h in data set [7] came out at 95.4%. The solubility in data set [8] worked out at 92.7 µg/mL (≈ 226 µM).

In turn, `Cc1cccc(C)c1NC(=O)[C@@H]1CCCN1S(=O)(=O)c1cccc2cccnc12` showed a 50% cytotoxic concentration (CC50) in data set [1] of over 50 µM. Besides, the EC50 in [2] was over 50 µM.

In data set [1], `Cc1ccc(Cl)cc1NC(=O)[C@@H]1CCCN1S(=O)(=O)c1cccc2cccnc12` registered a CC50 of 10 µM. In addition, the EC50 in [2] was found to be 2.2 µM.

In data set [1], `Cc1ccc(C(F)(F)F)cc1NC(=O)[C@@H]1CCCN1S(=O)(=O)c1cccc2cccnc12` gave a CC50 of 4.8 µM. In data set [2], the EC50 was over 50 µM.

`COc1ccc(C)c(NC(=O)[C@@H]2CCCN2S(=O)(=O)c2cccc3cccnc23)c1`: in data set [1], the CC50 worked out at 44.2 µM. The EC50 in data set [2] worked out at 4.2 µM. The FC in data set [4] was determined as 1. The Activity in data set [9] came to 88%.

The molecule `Cc1ccc(C(C)C)cc1NC(=O)[C@@H]1CCCN1S(=O)(=O)c1cccc2cccnc12` showed a CC50 in data set [1] of 9.7 µM. Moreover, the EC50 in [2] was over 50 µM.

As to `Cc1ccc(C(C)(C)C)cc1NC(=O)[C@@H]1CCCN1S(=O)(=O)c1cccc2cccnc12`, the CC50 in data set [1] came out at 6.5 µM. In [2], the EC50 is over 50 µM.

Take `Cc1ccc(Cl)c(NC(=O)[C@@H]2CCCN2S(=O)(=O)c2cccc3cccnc23)c1`: in data set [1], the CC50 was over 50 µM. In addition, in data set [2], the half-maximal effective concentration (EC50) was over 50 µM.

Molecule `COc1ccc(C)cc1NC(=O)[C@@H]1CCCN1S(=O)(=O)c1cccc2cccnc12` registered a CC50 in data set [1] of over 50 µM. Further, in data set [2], the EC50 was over 50 µM.

In turn, `Cc1cc(NC(=O)[C@@H]2CCCN2S(=O)(=O)c2cccc3cccnc23)n(C(C)(C)C)n1` registered a CC50 in data set [1] of over 50 µM. Besides, in data set [2], the EC50 was over 50 µM.

As to `Cc1ccc(NC(=O)C2CCCN2S(=O)(=O)c2cccc3cccnc23)c(C)c1` (racemic), half-maximal cytotoxicity in data set [1] (CC50) was put at 31.5 µM. Besides, in data set [2], the EC50 turned out to be 5 µM. In addition, the selectivity ratio in data set [3] turned out to be 6.3. The FC in [4] was determined as 2.1.

In turn, `NC(=O)c1ncn([C@@H]2O[C@H](CO)[C@@H](O)[C@H]2O)n1` [RIBAVIRIN] gave a CC50 in data set [1] of 114 µM. Further, the EC50 in data set [2] is 28.4 µM. Also, in [6], the Time is 7 h. The FC in data set [4] is listed as 2.5. For the same molecule, the Activity in data set [9] is 90%.
